Measurements reported in publication PMC9116722 (Cancer chemotherapy and pharmacology, 2022).

Test: Adverse events
Type: in vivo, human
Conditions: BRCAmut and BRCAwt combined
How it was run: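 Patients with germline BRCA-mutated cancers, or BRCA-wildtype TNBC or platinum-refractory ovarian cancer, took oral drug continuously twice daily in 28-day cycles. There were nine dose levels from 50 to 500 mg BID under 3+3 escalation, run separately per cohort after the first DLT. Toxicities were graded by CTCAE v4.0, with DLTs assessed during cycle 1.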

## C[C@]1(c2nc3c(C(N)=O)cccc3[nH]2)CCCN1 [veliparib]
  Abdominal pain, Any Grade: 6 (6) number of patients (%)
  Abdominal pain, Grade 1: 3 (3) number of patients (%)
  Abdominal pain, Grade 2: 1 (1) number of patients (%)
  Abdominal pain, Grade 3: 2 (2) number of patients (%)
  Abdominal pain, Grade 4: 0 (0) number of patients (%)
  Alkaline phosphatase increased, Any Grade: 6 (6) number of patients (%)
  Alkaline phosphatase increased, Grade 1: 3 (3) number of patients (%)
  Alkaline phosphatase increased, Grade 2: 2 (2) number of patients (%)
  Alkaline phosphatase increased, Grade 3: 1 (1) number of patients (%)
  Alkaline phosphatase increased, Grade 4: 0 (0) number of patients (%)
  Anemia, Any Grade: 31 (32) number of patients (%)
  Anemia, Grade 1: 19 (19) number of patients (%)
  Anemia, Grade 2: 10 (10) number of patients (%)
  Anemia, Grade 3: 1 (1) number of patients (%)
  Anemia, Grade 4: 1 (1) number of patients (%)
  Anorexia, Any Grade: 20 (20) number of patients (%)
  Anorexia, Grade 1: 17 (17) number of patients (%)
  Anorexia, Grade 2: 3 (3) number of patients (%)
  Anorexia, Grade 3: 0 (0) number of patients (%)
  Anorexia, Grade 4: 0 (0) number of patients (%)
  Any adverse event, Any Grade: 92 (94) number of patients (%)
  Any adverse event, Grade 1: 86 (88) number of patients (%)
  Any adverse event, Grade 2: 54 (55) number of patients (%)
  Any adverse event, Grade 4: 3 (3) number of patients (%)
  Aspartate aminotransferase increased, Any Grade: 9 (9) number of patients (%)
  Aspartate aminotransferase increased, Grade 1: 8 (8) number of patients (%)
  Aspartate aminotransferase increased, Grade 2: 0 (0) number of patients (%)
  Aspartate aminotransferase increased, Grade 3: 1 (1) number of patients (%)
  Aspartate aminotransferase increased, Grade 4: 0 (0) number of patients (%)
  Constipation, Any Grade: 9 (9) number of patients (%)
  Constipation, Grade 1: 8 (8) number of patients (%)
  Constipation, Grade 2: 1 (1) number of patients (%)
  Constipation, Grade 3: 0 (0) number of patients (%)
  Constipation, Grade 4: 0 (0) number of patients (%)
  Diarrhea, Any Grade: 19 (19) number of patients (%)
  Diarrhea, Grade 1: 16 (16) number of patients (%)
  Diarrhea, Grade 2: 3 (3) number of patients (%)
  Diarrhea, Grade 3: 0 (0) number of patients (%)
  Diarrhea, Grade 4: 0 (0) number of patients (%)
  Dizziness, Any Grade: 9 (9) number of patients (%)
  Dizziness, Grade 1: 8 (8) number of patients (%)
  Dizziness, Grade 2: 1 (1) number of patients (%)
  Dizziness, Grade 3: 0 (0) number of patients (%)
  Dizziness, Grade 4: 0 (0) number of patients (%)
  Dry mouth, Any Grade: 8 (8) number of patients (%)
  Dry mouth, Grade 1: 8 (8) number of patients (%)
  Dry mouth, Grade 2: 0 (0) number of patients (%)
  Dry mouth, Grade 3: 0 (0) number of patients (%)
  Dry mouth, Grade 4: 0 (0) number of patients (%)
  Dysgeusia, Any Grade: 16 (16) number of patients (%)
  Dysgeusia, Grade 1: 16 (16) number of patients (%)
  Dysgeusia, Grade 2: 0 (0) number of patients (%)
  Dysgeusia, Grade 3: 0 (0) number of patients (%)
  Dysgeusia, Grade 4: 0 (0) number of patients (%)
  Dyspepsia, Any Grade: 6 (6) number of patients (%)
  Dyspepsia, Grade 1: 6 (6) number of patients (%)
  Dyspepsia, Grade 2: 0 (0) number of patients (%)
  Dyspepsia, Grade 3: 0 (0) number of patients (%)
  Dyspepsia, Grade 4: 0 (0) number of patients (%)
  Dyspnea, Any Grade: 5 (5) number of patients (%)
  Dyspnea, Grade 1: 2 (2) number of patients (%)
  Dyspnea, Grade 2: 1 (1) number of patients (%)
  Dyspnea, Grade 3: 1 (1) number of patients (%)
  Dyspnea, Grade 4: 1 (1) number of patients (%)
  Fatigue, Any Grade: 44 (45) number of patients (%)
  Fatigue, Grade 1: 33 (34) number of patients (%)
  Fatigue, Grade 2: 9 (9) number of patients (%)
  Fatigue, Grade 3: 2 (2) number of patients (%)
  Fatigue, Grade 4: 0 (0) number of patients (%)
  Headache, Any Grade: 9 (9) number of patients (%)
  Headache, Grade 1: 7 (7) number of patients (%)
  Headache, Grade 2: 1 (1) number of patients (%)
  Headache, Grade 3: 1 (1) number of patients (%)
  Headache, Grade 4: 0 (0) number of patients (%)
  Hyperglycemia, Any Grade: 10 (10) number of patients (%)
  Hyperglycemia, Grade 1: 9 (9) number of patients (%)
  Hyperglycemia, Grade 2: 1 (1) number of patients (%)
  Hyperglycemia, Grade 3: 0 (0) number of patients (%)
  Hyperglycemia, Grade 4: 0 (0) number of patients (%)
  Hyponatremia, Any Grade: 7 (7) number of patients (%)
  Hyponatremia, Grade 1: 7 (7) number of patients (%)
  Hyponatremia, Grade 2: 0 (0) number of patients (%)
  Hyponatremia, Grade 3: 0 (0) number of patients (%)
  Hyponatremia, Grade 4: 0 (0) number of patients (%)
  Hypophosphatemia, Any Grade: 8 (8) number of patients (%)
  Hypophosphatemia, Grade 1: 2 (2) number of patients (%)
